Converted amounts (≈) assume the structure as drawn. The source made the active and inactive calls. No cut-off for these calls is given here.
Tests used:
[1] = system: Staphylococcus aureus; assay: Antibacterial activity against Staphylococcus aureus ATCC 29213 incubated overnight followed by compound transfer to TSB medium measured after overnight incubation by cell counting; type: functional
[2] = system: Staphylococcus aureus; assay: Antibacterial activity against Staphylococcus aureus ATCC 25923 incubated overnight followed by compound transfer to TSB medium measured after overnight incubation by cell counting; type: functional
[3] = Cytotoxicity against Swiss albino mouse 3T3 cells; type: cell-based, NIH3T3; conditions: read-out: ED50 (the source's name)
[4] = Cytotoxicity against mouse RAW264.7 cells after 24 hrs by ATPlite assay; type: cell-based; conditions: read-out: ED50
Outline: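 RAW264 cells were plated at 30 000/well in DMEM with 10% FBS. Compounds were tested at six concentrations from DMSO stocks diluted 20-fold in medium, for 24 h at 37 °C, 5% CO2. Cellular ATP was read by ATPlite luminescence. Triplicate; ED50 with 95% CI from curve fitting.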

[5] = Antiinflammatory activity in Swiss albino mouse 3T3 cells assessed as inhibition of calcium ionophore A23187-induced PGE2 synthesis incubated for 3 hrs prior to calcium ionophore A23187-challenge measured after 15 mins by enzyme immunoassay; type: functional, cell-based; conditions: NIH3T3
Outline: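 3T3 cells were seeded at 27 × 10^3/well in phenol-red-free DMEM with 5% FBS and 5% newborn calf serum, then left to attach overnight. Compounds in DMSO (0.5% final) were added for 3 h at 37 °C. A23187 (0.5 mM, 10 μL/well) was then added for 15 min. Supernatant was diluted 81-fold and PGE2 measured by EIA. Triplicate; percent inhibition relative to DMSO control.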

[6] = system: Staphylococcus epidermidis; assay: Antibacterial activity against Staphylococcus epidermidis ATCC 35984 incubated overnight followed by compound transfer to TSB medium measured after overnight incubation by cell counting; type: functional
[7] = system: Staphylococcus aureus; assay: Antibacterial activity against Staphylococcus aureus ATCC 25923 after overnight incubation by broth microdilution method; type: functional
Outline: (§1)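 Broth microdilution (CLSI M7A7, modified) in tryptone soya broth with 0.025 g/mL glucose, replacing Mueller-Hinton. Compounds were 2-fold serially diluted in TSB containing 2% DMSO. Inoculum came from a 0.5 McFarland suspension diluted 1:100, giving about 5 × 10^5 cfu in 100 μL. Plates were incubated overnight at 37 °C. MIC = lowest concentration with no growth visible to the unaided eye.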

[8] = system: RAW264.7; assay: Antiinflammatory activity in mouse RAW264.7 cells assessed as inhibition of LPS-induced nitric oxide production incubated for 1 hr prior to LPS-challenge measured after 20 hrs by Griess method; type: functional, cell-based
Outline: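 RAW264 cells (10^6 cells/mL, 120 μL/well) were pre-incubated for 20 h. Compounds in DMSO, diluted 20-fold in medium, were added for 1 h. LPS (10 μL of 10 μg/mL) was then added and incubation continued for 20 h. Nitrite was measured by Griess reagent (23 °C, 20 min, A550) against 0–100 μM standards. Triplicate; expressed as a percentage of solvent control.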

[9] = system: NIH3T3; assay: Selectivity index, ratio of cytotoxic ED50 for Swiss albino mouse 3T3 cells to IC50 for calcium ionophore A23187-induced PGE2 synthesis in Swiss albino mouse 3T3 cells; type: functional
[10] = Antioxidant activity against AAPH-induced fluorescein peroxidation assessed as trolox equivalent measured every min for 35 mins by fluorimetric analysis; type: functional
Outline: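 ORAC: samples were diluted from 20 mg/mL DMSO stock into 75 mM phosphate buffer (pH 7.4), then 2-fold serially, with each tested at two concentrations. Reaction used fluorescein (10 μL, 5 μM) and AAPH (170 μL, 20 mM). Fluorescence was read every minute for 35 min at 37 °C. Values come from a Trolox standard curve (12.5–100 μM) of net AUC and are given as μmol TE/g. Quadruplicate.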

[11] = system: Staphylococcus epidermidis; assay: Antibacterial activity against Staphylococcus epidermidis ATCC 35984 after overnight incubation by broth microdilution method; type: functional; outline: as §1
[12] = system: Escherichia coli; assay: Antibacterial activity against Escherichia coli ATCC 25922 after overnight incubation by broth microdilution method; type: functional; outline: as §1
[13] = system: RAW264.7; assay: Antiinflammatory activity in mouse RAW264.7 cells assessed as inhibition of LPS-induced TNFalpha production incubated for 1 hr prior to LPS-challenge measured after 20 hrs by immunoassay; type: functional, cell-based
Outline: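 TNF-α was measured by mouse ELISA kit in the same LPS-stimulated RAW264 supernatants as the nitrite assay. Compounds were added 1 h before LPS (10 μL of 10 μg/mL), followed by 20 h incubation.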

[14] = system: RAW264.7; assay: Selectivity index, ratio of cytotoxic ED50 for mouse RAW264.7 cells to IC50 for LPS-induced nitric oxide synthesis in mouse RAW264.7 cells; type: functional
Outline: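 Selectivity index = RAW264 cytotoxicity ED50 (24 h ATPlite) divided by IC50 for inhibition of LPS-induced nitrite production in RAW264 cells.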

[15] = system: Staphylococcus aureus; assay: Antibacterial activity against Staphylococcus aureus ATCC 29213 after overnight incubation by broth microdilution method; type: functional; outline: as §1
[16] = system: Pseudomonas aeruginosa; assay: Antibacterial activity against Pseudomonas aeruginosa ATCC 27853 after overnight incubation by broth microdilution method; type: functional; outline: as §1

Row | Compound | MBC [1] [µM] | MBC [2] [µM] | CC50 [3] [µM] | CC50 at 24 h [4] [µM] | IC50 [5] [µM] | MBC [6] [µM] | MIC [7] [µM] | IC50 [8] [µM] | inhibition [8] | Selectivity Index [9] | Activity [10] [µmol/g] | MIC [11] [µM] | MIC [12] | inhibition [13] | Selectivity Index [14] | MIC [15] [µM] | MIC [16]
1 | CC[C@H](C)C(=O)c1c(O)c(C)c2oc3c(C)c(O)c(C(=O)CC(C)C)c(O)c3c2c1O [RHODOMYRTOXIN C] | 7.2 (≈ 3.09 µg/mL) | 0.9 (≈ 0.386 µg/mL) | 7 | 1.4 | 3.4 | 1.9 (≈ 0.814 µg/mL) | 0.9 (≈ 0.386 µg/mL) | 1.2 | Dose-dependent effect | 2.06 | 1010 | 1.9 (≈ 0.814 µg/mL) | inactive | inactive | 1.17 | 7.2 (≈ 3.09 µg/mL) | 
2 | CC[C@H](C)C(=O)c1c(O)c(C)c(O)c2c1oc1c(C(=O)C(C)C)c(O)c(C)c(O)c12 | 24.1 (≈ 9.99 µg/mL) | 24.1 (≈ 9.99 µg/mL) | 22.3 | 17.6 | > 200 | 6 (≈ 2.49 µg/mL) | 6 (≈ 2.49 µg/mL) | 4.4 | Dose-dependent effect |  | 6280 | 6 (≈ 2.49 µg/mL) | inactive | inactive | 4 | 12.1 (≈ 5.01 µg/mL) | 
3 | C[C@H]1COc2c(N3CCN(C)CC3)c(F)cc3c(=O)c(C(=O)O)cn1c23 [LEVOFLOXACIN] |  |  |  |  |  |  | < 0.53 |  |  |  |  | < 0.53 | < 0.53 µM |  |  | < 0.53 | < 0.53 µM
4 | Oc1cc(O)c2c(c1)O[C@H](c1ccc(O)c(O)c1)[C@H](O)C2 |  |  |  |  |  |  |  |  |  |  | 29200 |  |  |  |  |  | 
5 | CC[C@H](C)C(=O)c1c(O)c(C)c(O)c2c1oc1c(C(=O)[C@@H](C)CC)c(O)c(C)c(O)c12 | 14.7 (≈ 6.3 µg/mL) | 3.7 (≈ 1.59 µg/mL) | 24.1 | 6.8 | > 200 | 3.7 (≈ 1.59 µg/mL) | 3.7 (≈ 1.59 µg/mL) | 5 | Dose-dependent effect |  | 3640 | 3.7 (≈ 1.59 µg/mL) | inactive | inactive | 1.36 | 7.2 (≈ 3.09 µg/mL) | 
6 | Cc1c(O)c(C(=O)C(C)C)c(O)c2c1oc1c(C)c(O)c(C(=O)C(C)C)c(O)c12 | 11.4 (≈ 4.56 µg/mL) | 5.7 (≈ 2.28 µg/mL) | 15.3 | 12 | 4.5 | 22.7 (≈ 9.09 µg/mL) | 2.7 (≈ 1.08 µg/mL) | 3.4 | Dose-dependent effect | 3.4 | 1450 | 2.7 (≈ 1.08 µg/mL) | inactive | inactive | 3.53 | 2.7 (≈ 1.08 µg/mL) | inactive
7 | CC[C@H](C)C(=O)c1c(O)c(C)c2oc3c(C)c(O)c(C(=O)C(C)C)c(O)c3c2c1O | 3.9 (≈ 1.62 µg/mL) | 1.9 (≈ 0.787 µg/mL) | 9.4 | 6.5 | 6 | 3.9 (≈ 1.62 µg/mL) | 0.5 (≈ 0.207 µg/mL) | 0.6 | Dose-dependent effect | 1.57 | 2580 | 1.9 (≈ 0.787 µg/mL) | inactive | inactive | 10.83 | 3.9 (≈ 1.62 µg/mL) | 
8 | Cc1c(O)c(C(=O)C(C)C)c2oc3c(C(=O)C(C)C)c(O)c(C)c(O)c3c2c1O | 26.5 (≈ 10.6 µg/mL) | 26.5 (≈ 10.6 µg/mL) | 44 | 142 | > 200 | 13.2 (≈ 5.29 µg/mL) | 13.2 (≈ 5.29 µg/mL) | 89 |  |  | 609 | 13.2 (≈ 5.29 µg/mL) | inactive | inactive | 1.6 | 26.5 (≈ 10.6 µg/mL) | inactive
